The data set can be described thus: Toxicity liver stage against HepG2, at 10uM. More on the design: test concentration 10 uM, cell line HepG2-A16-CD81EGFP. The format is cell-based. The note with it: human, HepG2-A16-CD81EGFP cells; read-out: INHIBITION
Put shortly: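 Uninfected HepG2-A16-CD81EGFP cells, 3 × 10^3 per well, 1536-well, plated on prespotted compound at 10 μM final, parasite-free screening media added to match infected plates; puromycin 10 μM positive, DMSO 0.5% negative; run in parallel with 48 h PbLuc assay at 37 °C, 5% CO2; viability by CellTiter-Glo luminescence, normalized to controls.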

Consider `COCCN(CCOC)C(=O)c1ccn(-c2ccc3ccccn23)n1`, for which the cytotoxicity at 10 µM turned out to be 7.22%.

With `Cc1nccc(C2CCCCN2Cc2cccc(F)c2)n1` (configuration not stated), the cytotoxicity at 10 µM was -11.6%.

On to `O=C(NC(CN1CCCC1)c1ccccc1)c1c(O)cc(F)cc1F` (configuration not stated), for which the cytotoxicity at 10 µM was -2.3%.

Regarding `O=C(NCCc1cccs1)[C@H]1CO[C@H]2CCN(C3CCC3)C[C@H]2C1`, the cytotoxicity at 10 µM is -116%.

Consider `CCCN1C[C@@H]2CC[C@H]1CN(C(=O)c1ccc(N(C)CCO)cc1)C2`, for which the cytotoxicity at 10 µM is -6.47%.

Take `CCN(CC)CCn1cc(NC2CCSCC2)cn1`: the cytotoxicity at 10 µM came to 2.5%.

For the molecule `CCCS(=O)(=O)N1C[C@@H]2C[C@H](C(=O)Nc3cccnc3)[C@H](C1)O2`, the cytotoxicity at 10 µM is -78.8%.

With `CCc1nc(Cn2c(=O)c3c(C(F)(F)F)cc(C)nc3n2C)no1`, the cytotoxicity at 10 µM was determined as 2.58%.

As to `Cn1cc(CNC2CCOCC2)c(-c2cc3ccccc3o2)n1`, the cytotoxicity at 10 µM is -45.1%.

For `N#CCCCOc1cccnc1NC(=O)CCC1CCCC1`, the cytotoxicity at 10 µM is -2.08%.

For `O=C(O)C1CN(c2cccc(Cl)c2)CCO1` (configuration not stated), the cytotoxicity at 10 µM is -12.4%.

As to `COc1ccc(C(CO)NC(=O)Nc2cccc(C(C)=O)c2)cc1` (configuration not stated), the cytotoxicity at 10 µM amounted to 3.43%.

On to `CCC(C)C(=O)NCc1cccc(OCCN(C)C2CCOCC2)c1` (configuration not stated), for which the cytotoxicity at 10 µM was -0.114%.

`COCC(=O)Nc1ccc([C@@H](O)[C@H]2COCC(=O)N2C)cc1`: the cytotoxicity at 10 µM was determined as 10.3%.

Consider `Cc1cc(-c2nn3c(C)nnc3s2)n[nH]1`, for which the cytotoxicity at 10 µM amounted to 6.52%.

Turning to `Cc1ccnc(N2CCCC(c3nncn3C3CC3)C2)n1` (configuration not stated), the cytotoxicity at 10 µM is -5.45%.

As for `COc1ccc2cc(NC(=O)CCNc3nc(C)cc(C)n3)cnc2c1`, the cytotoxicity at 10 µM was -48.9%.

In the case of `c1cnc(N2CCOCC3(CN(Cc4cc[nH]n4)CCO3)C2)nc1` (configuration not stated), the cytotoxicity at 10 µM is 10%.

With `CC(=O)N1N=C(c2ccncc2)OC1C(=O)N(C)CCc1ccccc1` (configuration not stated), the cytotoxicity at 10 µM turned out to be 12.9%.

`CC1CCCCN1C(=O)COCc1nc(-c2ccncc2)no1` (configuration not stated): the cytotoxicity at 10 µM is 1.79%.

As to `O=C(CCN1CCc2ccccc21)N1C[C@@H](O)[C@H](N2CCCC2)C1`, the cytotoxicity at 10 µM is -17.8%.

As to `CCCS(=O)(=O)CCN1CCN(c2cc(F)ccc2F)CC1`, the cytotoxicity at 10 µM is -10%.

On to `COCC(=O)NC[C@H]1C[C@@H]2CCN1C[C@@H]2CN1CCc2ccccc2C1`, for which the cytotoxicity at 10 µM was -1.33%.

`CC[C@@]1(O)CCN(C(=O)c2ccc(OC(F)F)cc2)C[C@H]1O`: the cytotoxicity at 10 µM was 6.2%.

`NCC(=O)N1CCC2(CC1)CN(C(=O)Cc1ccc(Cl)cc1)CCO2`: the cytotoxicity at 10 µM was found to be 5.56%.

Take `Cc1[nH]ncc1C(C)NCc1cccnc1` (configuration not stated): the cytotoxicity at 10 µM was -0.98%.

On to `CCOCC(O)CN1CCN(C(=O)Cc2ccccc2C)CC1` (configuration not stated), for which the cytotoxicity at 10 µM was -3.43%.

`O=C1NCCCCC1NC(=O)N1CCc2ccccc21` (configuration not stated): the cytotoxicity at 10 µM was -0.734%.

On to `Cn1cccc1C(O)CNS(=O)(=O)Cc1ccccc1` (configuration not stated), for which the cytotoxicity at 10 µM is -37.1%.

With `CN(c1ccc(F)c(F)c1)S(=O)(=O)c1cc2c(c(C(=O)O)c1)OCCO2`, the cytotoxicity at 10 µM is -5.38%.

With `O=S(=O)(NCCC(O)c1cccs1)c1ccccc1` (configuration not stated), the cytotoxicity at 10 µM is -3.82%.

Turning to `Cc1ccc(CNC(=O)Nc2nnc(C(C)C)s2)n1C`, the cytotoxicity at 10 µM was -10%.

On to `Cc1cc(NC(=O)c2nn(C3CCS(=O)(=O)C3)c3c2CCCC3)no1` (configuration not stated), for which the cytotoxicity at 10 µM amounted to 3.85%.

For the molecule `CCc1nnc(CN2CC(n3cccn3)C2)o1`, the cytotoxicity at 10 µM is -146%.

For `CSc1nc2ccsc2c(=O)n1CC(=O)N1CCCCC1C` (configuration not stated), the cytotoxicity at 10 µM was 7.08%.

Turning to `Cc1nc(C)n(CC2CCCCN2CCOc2cccc(C#N)c2)n1` (configuration not stated), the cytotoxicity at 10 µM is -10%.

On to `Cc1nn(C)c(C)c1C1COCCN1C(=O)c1cc(F)ccc1F` (configuration not stated), for which the cytotoxicity at 10 µM was found to be 3.38%.

For `Cn1ncc(N2CCOC(CCNC(=O)N3CCCCC3)C2)cc1=O` (configuration not stated), the cytotoxicity at 10 µM is -1.25%.

On to `Cc1nn(CN(Cc2ccsc2)C2CC2)c(=O)c2noc(C)c12`, for which the cytotoxicity at 10 µM is -1.54%.

For the molecule `Cc1cnn(-c2cccc(N3CCCC3)n2)c1`, the cytotoxicity at 10 µM is -6.26%.

As for `CCO[C@H]1C[C@@H](O)C12CCN(C(=O)CC(F)(F)F)CC2`, the cytotoxicity at 10 µM was -6.36%.

With `Cc1nc(CO[C@@H]2CN(Cc3cnn(C)c3)[C@@H]3COC[C@@H]32)cs1`, the cytotoxicity at 10 µM was -7.06%.

As for `Cc1ccsc1CNC(=O)N(C)Cc1cnn(C)c1`, the cytotoxicity at 10 µM was -6.25%.

For `Cc1nonc1NC(=O)CCn1cc(Br)ccc1=O`, the cytotoxicity at 10 µM came out at 0.297%.

For the molecule `Cc1nc(CN2CCC3(CCN(Cc4cnn(C)c4)CC3)C2=O)cs1`, the cytotoxicity at 10 µM was 2.34%.

On to `CC(c1ccccn1)N(C)Cc1cc2cc3c(cc2[nH]c1=O)OCO3` (configuration not stated), for which the cytotoxicity at 10 µM was 11.7%.

Turning to `Cc1cc(C(=O)NCc2ccnc(OCC(F)(F)F)c2)on1`, the cytotoxicity at 10 µM is -9.63%.

`N#Cc1ccc(F)cc1Cn1cnc(C2CCC2)cc1=O`: the cytotoxicity at 10 µM is 15.4%.

Turning to `CN(C)Cc1nnc(C2CCN(C(=O)CCc3cccs3)CC2)n1C`, the cytotoxicity at 10 µM was -15.9%.

For the molecule `Cn1cc(CN2CCC[C@]3(C[C@H](Oc4ncccc4F)CO3)C2)cn1`, the cytotoxicity at 10 µM amounted to 9.92%.

Consider `CCOCCCNC(=O)CN(c1cccc(F)c1)S(C)(=O)=O`, for which the cytotoxicity at 10 µM is 7.77%.

For `COCC1CC2(CCN(Cc3nccs3)CC2)CN1Cc1ccccn1` (configuration not stated), the cytotoxicity at 10 µM is -98.4%.

Regarding `CSc1nc2ncc3c(=O)n(C)ccc3n2n1`, the cytotoxicity at 10 µM is -11.6%.

As to `c1cnc(N2CCN(Cc3nnnn3C3CC3)CC2)nc1`, the cytotoxicity at 10 µM worked out at 9.29%.

With `CC(C)N1CCCC2(CCN(C(=O)CCCn3cccn3)C2)C1=O` (configuration not stated), the cytotoxicity at 10 µM came out at 0.264%.

For `CCOc1cc(C(=O)n2cccn2)cc(OCC)c1OCC`, the cytotoxicity at 10 µM turned out to be 2.83%.

Consider `CS(=O)(=O)N1CCOCC2(CCN(c3ccccn3)C2)C1` (configuration not stated), for which the cytotoxicity at 10 µM turned out to be 14.3%.

For the molecule `N#CCc1ccc(NC(=O)N[C@H](CO)Cc2ccc(O)cc2)cc1`, the cytotoxicity at 10 µM was -1.8%.

Turning to `CC(O)c1cccc(-n2c(CCC(=O)O)nc3ccccc32)c1` (configuration not stated), the cytotoxicity at 10 µM was 2.16%.

Consider `CCNC(=O)N1CCC(OC)c2ccccc2N(CC(=O)NC)C(=O)C1` (configuration not stated), for which the cytotoxicity at 10 µM was determined as 5.5%.

As to `Cc1ccc([C@H]2CN(C(=O)C3CCC3)C[C@@H]2N)o1`, the cytotoxicity at 10 µM came to 7.95%.

Take `Cc1nc(CCN(C)C(=O)CCNC(=O)c2ccccc2F)no1`: the cytotoxicity at 10 µM was 6.35%.

Regarding `CCn1nc(C(=O)N2CCCC(n3cncn3)C2)ccc1=O` (configuration not stated), the cytotoxicity at 10 µM was -3.3%.

With `Cc1noc(C)c1CN1C[C@@H]2COC[C@@H](CC(=O)N3CCCO3)[C@@H]2C1`, the cytotoxicity at 10 µM was -68.3%.

As for `CC1(NC(=O)CNC(=O)C(C)(C)C)CCc2ccccc2C1` (configuration not stated), the cytotoxicity at 10 µM is -3.67%.

For `CCNC(=O)N1CCCC(c2noc(CC)n2)C1` (configuration not stated), the cytotoxicity at 10 µM was -2.45%.

As for `O=C(C1CCC2(CCN(CC3CCOCC3)CC2)O1)N1CCCC1` (configuration not stated), the cytotoxicity at 10 µM came to 1.91%.

For the molecule `CC(C)C(NC(=O)NCC1CC1)c1nnc2n1CCC2` (configuration not stated), the cytotoxicity at 10 µM is -7.44%.

Regarding `CC(C)CN1C(=O)C[C@@H]2[C@@H]1CCN2Cc1cccc(C#N)c1`, the cytotoxicity at 10 µM was -66.4%.

Regarding `CCCOC1CCCN(c2ccnc(C(=O)NCc3ccco3)c2)C1` (configuration not stated), the cytotoxicity at 10 µM is 5.58%.

With `CCOc1ccccc1C(=O)NCCc1ccoc1`, the cytotoxicity at 10 µM was 8.54%.

Consider `CC1CN(C(=O)NCc2cnn(-c3ccc(F)cc3F)c2)CCO1` (configuration not stated), for which the cytotoxicity at 10 µM was 2.18%.

Consider `O=C(NCC1CC1)[C@H]1C[C@@H]2CCN(Cc3ccc4c(c3)OCO4)C[C@@H]2O1`, for which the cytotoxicity at 10 µM is -0.208%.

`Cc1cccc(-c2nc(C)nn2CN2CCC3(CC2)OCCO3)c1`: the cytotoxicity at 10 µM is -13.8%.

As to `CN(Cc1ccc(Cl)cc1)S(=O)(=O)N(C)Cc1cnn(C)c1`, the cytotoxicity at 10 µM was determined as 16.5%.

In the case of `CCc1cc(CN(C)C(=O)c2cc(=O)[nH]c(=O)[nH]2)on1`, the cytotoxicity at 10 µM is 8.71%.

In the case of `OCCN(Cc1ccno1)Cc1cc(Br)ccc1F`, the cytotoxicity at 10 µM amounted to 6%.

On to `Cn1ccnc1C1CCN(CCC2CCOC2)CC1` (configuration not stated), for which the cytotoxicity at 10 µM is -4.06%.

`CCS(=O)(=O)NCCN(CCO)C1CCc2ccccc21` (configuration not stated): the cytotoxicity at 10 µM stood at 14.4%.

On to `Cc1oncc1C(=O)N1CC2CC1(C(=O)NCc1ccco1)C2`, for which the cytotoxicity at 10 µM is 4.76%.

For `CN1CCN(c2ccc(NCc3ccsc3)cn2)CC1`, the cytotoxicity at 10 µM amounted to 2.97%.

In the case of `Cc1cc(-c2cnn(CCNC(=O)c3snnc3C)c2C2CC2)on1`, the cytotoxicity at 10 µM is -7.16%.

`CN(Cc1cccc(Cl)c1)S(=O)(=O)N1CCOCC1`: the cytotoxicity at 10 µM was -8.2%.

With `Cc1nn(C)c2nc(-c3ccccn3)nc(NC[C@@H]3CCCO3)c12`, the cytotoxicity at 10 µM is 7.49%.

As to `FC(F)Sc1ccc(NCc2nnc(C3CC3)o2)cc1`, the cytotoxicity at 10 µM stood at 14.7%.

Turning to `CC(C)Oc1ccccc1C1CC(=O)Nc2c1cnn2C` (configuration not stated), the cytotoxicity at 10 µM turned out to be 2.09%.

For `CC(NC(=O)NCCCc1n[nH]c(N)c1C#N)c1ccccc1F` (configuration not stated), the cytotoxicity at 10 µM is -3.6%.

Turning to `O=C(c1c[nH]c(=O)[nH]1)N1CCCC2(CCC(=O)N(C3CCCC3)C2)C1` (configuration not stated), the cytotoxicity at 10 µM is -3.74%.

As to `CSCC[C@H]1CN2CCC[C@H]2CN1Cc1coc2ccc(C)cc2c1=O`, the cytotoxicity at 10 µM is -1.04%.

Turning to `O=c1[nH]ccc2cc(-c3cc(O)cc(CCC4CCCCN4)c3)ccc12` (configuration not stated), the cytotoxicity at 10 µM turned out to be 1.81%.

On to `CNC(=O)c1cnc(C=Cc2ccc(O)c(OC)c2)s1`, for which the cytotoxicity at 10 µM is 0.23%.

On to `CC(C)N(C)C(=O)C1CCC2(CCNCC2)O1` (configuration not stated), for which the cytotoxicity at 10 µM was -129%.

On to `CN1CCN2CCN(C(=O)c3cc4ncc(CCO)cn4n3)CC2C1` (configuration not stated), for which the cytotoxicity at 10 µM stood at 6.99%.

With `CC1CN(C)c2ccccc2CN1C(=O)c1ccncc1F` (configuration not stated), the cytotoxicity at 10 µM was -16.9%.

For the molecule `COc1ccc(CN(C)CCS(=O)(=O)c2ccc(Cl)cc2)cc1OC`, the cytotoxicity at 10 µM turned out to be 2.68%.

`COCC(=O)N1CCn2c(COc3cccnc3)cnc2C1C` (configuration not stated): the cytotoxicity at 10 µM is 2.14%.

Take `CN(C)c1nccnc1C1CCN(c2cnccn2)CC1`: the cytotoxicity at 10 µM was determined as 4.58%.

The record behind these values is ChEMBL document CHEMBL4513216, “Probing the Open Global Health Chemical Diversity Library for Multistage-Active Starting Points for Next-Generation Antimalarials” (ACS Infect Dis, 2020).
